Bioassay records (PubChem)
CXCR6 block: CXCR6 (human) receptor inhibition; O00574; actives 0.36% (n = 360,000); CHO-K1 PathHunter CXCR6 beta-arrestin, luminescence; inhibition, % at 20 µM; in the data active means inhibition above about 34%, passing the limit was not always enough;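 further: antagonist mode with CXCL16 agonist at 10 nM final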
Target sequence (O00574 whole entry, looked up): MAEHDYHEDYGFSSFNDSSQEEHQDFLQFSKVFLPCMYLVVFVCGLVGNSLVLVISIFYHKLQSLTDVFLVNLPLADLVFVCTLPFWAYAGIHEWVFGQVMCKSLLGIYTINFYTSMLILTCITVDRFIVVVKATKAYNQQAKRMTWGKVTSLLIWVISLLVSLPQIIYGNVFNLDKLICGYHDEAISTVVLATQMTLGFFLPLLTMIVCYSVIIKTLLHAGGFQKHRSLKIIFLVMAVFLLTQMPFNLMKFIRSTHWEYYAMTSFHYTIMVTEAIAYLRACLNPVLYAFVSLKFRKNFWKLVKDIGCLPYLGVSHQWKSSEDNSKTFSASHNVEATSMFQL
APJ ag: agonists of human APJ apelin receptor | P35414 | CHO-K1 APJ PathHunter beta-arrestin, luminescence; 0% DMSO wells, 100% apelin | activation, % at 20 µM | actives 0.11% (n = 330,000) | AID 2520;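 active means activation more than six SD over the plate average, tested at 20 µM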
Target sequence (P35414 whole entry, looked up): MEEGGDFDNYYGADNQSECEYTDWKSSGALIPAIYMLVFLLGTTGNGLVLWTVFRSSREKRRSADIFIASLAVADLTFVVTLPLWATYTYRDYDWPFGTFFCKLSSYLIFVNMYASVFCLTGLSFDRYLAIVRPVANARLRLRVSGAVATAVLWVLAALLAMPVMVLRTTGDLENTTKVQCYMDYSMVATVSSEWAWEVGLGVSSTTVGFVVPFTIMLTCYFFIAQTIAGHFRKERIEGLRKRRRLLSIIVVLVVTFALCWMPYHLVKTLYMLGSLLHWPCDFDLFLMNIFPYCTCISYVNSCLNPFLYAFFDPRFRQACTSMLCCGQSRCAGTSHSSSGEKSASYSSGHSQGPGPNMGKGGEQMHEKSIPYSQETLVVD
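Assay system: engineered CHO-K1 APJ arrestin reporter cells; Amount: 1000 CHO-K1 reporter cells seeded per well; Dosing: one dose, 20 µM compound, 1% DMSO; Times: compound stimulation 90 min at 25 °C, detection 60 min; Measured by: luminescent beta-gal fragment complementation, chemiluminescent substrate; Read-out: APJ–arrestin association signal; Controls: DMSO vs Apelin-13 10 nM.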
PKA-R2B activ: PKA-R2B complex activation; P22694+P31323; PKA-R2B holoenzyme dissociation, Cy5-IP20 fluorescence polarization; R2B truncated from residue 108, S112A mutant; 0% DMSO only, 100% 113 µM cGMP; activation, % at 11.4 µM; actives 0.079% (n = 340,000); AID 504700;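 active means activation above a cutoff set at the mean over all compounds plus 3 SD, cut at about 18% in these data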;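 further: higher means more holoenzyme dissociation and a rise in polarization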
CCR6 antagonist: antagonists of human CCR6 receptor | P51684 | CHO-K1 CCR6 PathHunter beta-arrestin, luminescence, CCL20-stimulated | inhibition, % at 20 µM | actives 0.49% (n = 340,000);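 active means compounds whose inhibition of the agonist-driven luminescence signal at 20 µM reaches about 50%, limit read from the data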;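 further: cells stimulated with CCL20 at 14 nM final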
PKA-R1A activ: activates the PKA-R1A holoenzyme complex. P00514+P68181. activation, % at 11.4 µM. PKA-R1A dissociation, Cy5-IP20 fluorescence polarization; scaled: DMSO 0%, 113 µM cGMP 100%. actives 0.083% (n = 340,000);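 active means percent activation above the mean of all tested compounds plus 3 SD, cut at about 19% in these data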;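 further: higher means more PKAc released from R1A so a rise in polarization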
APJ antag: APJ receptor antagonism | inhibition, % at 20 µM | P35414 | CHO-K1 APJ beta-arrestin complementation, luminescence | actives 0.32% (n = 330,000);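 active means inhibition above about 40% at 20 µM, limit read from the data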;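 further: cells challenged with 10 nM apelin-13 agonist together with compound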
R2B FP artifact: fluorescence polarization artifact in PKA-R2B activator counter-screen; shares compounds with PKA-R2B activ; FP artifact counterscreen; activation, % at 11.4 µM; actives 6% (n = 270); AID 504796; in the data active means activation above about 20%;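 further: Cy5 labelled IP20 peptide probe with compound but no PKA protein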
PKA-R2B confirm: PKA-R2B complex activation, confirmation; actives 9% (n = 270); shares compounds with PKA-R2B activ; activation, % at 11.4 µM; fluorescence polarization; in the data active means activation above about 19%
Large screens that a line does not name were inactive (follow-up assays come after a bar, where shown). Compounds with a hit are over-represented: about 0.88% of the library has one in this group of screens.

Cc1ccc(S(=O)(=O)NC(C)(C)C)cc1C(=O)OCC(=O)N1CCCC1=O	PKA-R2B activ 20 | R2B FP artifact inactive | PKA-R2B confirm inactive
CCn1c(SCc2nc3scc(-c4ccccc4)c3c(=O)[nH]2)nnc1-c1ccc(Cl)cc1	PKA-R2B activ 20 | R2B FP artifact inactive | PKA-R2B confirm inactive
COc1ccccc1Cc1c(-c2ccco2)nc2cc(C)c(Br)c(C)n12	none (no result: APJ ag, PKA-R2B activ, CCR6 antagonist, PKA-R1A activ, APJ antag)
CCOc1ccccc1NC(=O)C(OC(=O)c1ccc(CC)cc1)c1ccccc1 (stereo not given)	PKA-R2B activ 19 | R2B FP artifact inactive | PKA-R2B confirm inactive
Cn1ccnc1SCc1ccc(Cl)cc1Cl	none
COc1ccc(CCNC(=O)Cn2c(=O)oc3cc(Cl)ccc32)cc1OC	PKA-R2B activ 19 | R2B FP artifact inactive | PKA-R2B confirm inactive
CCOc1ccc(-n2ccnc2SCC(=O)Nc2cc(C)on2)cc1	none
CCC(=O)Nc1sc2c(c1C(N)=O)CCC2	PKA-R2B activ 22 | R2B FP artifact inactive | PKA-R2B confirm inactive
O=C(N/N=C/c1cc(O)ccc1[N+](=O)[O-])c1ccc2c(c1)OCCO2	PKA-R2B activ 19 | R2B FP artifact inactive | PKA-R2B confirm inactive
CCCc1cc(=O)n2[nH]c(NCc3c(Cl)cccc3Cl)nc2n1	PKA-R2B activ 24 | R2B FP artifact 22 | PKA-R2B confirm inactive
CCCN(C)C[C@@H]1Oc2ncc(Br)cc2C(=O)N([C@@H](C)CO)C[C@H]1C	PKA-R2B activ 20 (no result: APJ ag, CCR6 antagonist, APJ antag) | R2B FP artifact inactive | PKA-R2B confirm inactive
COc1ccccc1NC(=O)c1cc2c(CO)cnc(C)c2oc1=Nc1cccc(C(N)=O)c1	none
O=S(=O)(NC1CCCC1)c1ccc(S(=O)(=O)N(Cc2cccs2)CC2CCCO2)cc1 (stereo not given)	PKA-R2B activ 20 | R2B FP artifact inactive | PKA-R2B confirm inactive
C=C1CSc2nc(=O)c3c4c(sc3n21)CCC4	PKA-R2B activ 20 | R2B FP artifact inactive | PKA-R2B confirm inactive
Cc1cccc(/C=N/NC(=O)c2cc(Br)ccc2OCc2ccccc2)n1	PKA-R2B activ 19 | R2B FP artifact inactive | PKA-R2B confirm inactive
CCCCCCCCn1c2c(c(=N)c3ccccc31)CCC2	none (no result: PKA-R2B activ, PKA-R1A activ)
Oc1ccccc1/C=N/Nc1ncc(Br)cn1	PKA-R2B activ 26 (no result: APJ ag, APJ antag) | R2B FP artifact inactive | PKA-R2B confirm inactive
COc1cccc(NC(=O)C(=O)NCCCN2CCCC2=O)c1	PKA-R2B activ 20 | R2B FP artifact inactive | PKA-R2B confirm inactive
COc1ccccc1NC(=O)C(=O)NCCCN1CCCC1=O	none
COCCNC(=O)C1(C)CCN(C(=O)c2ccc3c(c2)C(C)(C)CCC3(C)C)C1 (stereo not given)	none (no result: APJ ag, PKA-R2B activ, CCR6 antagonist, PKA-R1A activ, APJ antag)
Cc1ccc(OCc2cc(C(=O)NC(C)Cc3cnccn3)no2)cc1C (stereo not given)	PKA-R2B activ 21 | R2B FP artifact inactive | PKA-R2B confirm inactive
O=S(=O)(c1ccc2c(c1)OCCO2)N1CCC(c2nc3ccccc3[nH]2)CC1	PKA-R2B activ 19 | R2B FP artifact inactive | PKA-R2B confirm inactive
CCOC(=O)CSC1=Nc2ccccc2C2=NC(CC(=O)NCc3ccccc3)C(=O)N12 (stereo not given)	none
C=CCNC(=O)c1onc(CSc2ccncc2)c1C(=O)NCC=C	PKA-R2B activ 22 | R2B FP artifact inactive | PKA-R2B confirm inactive
Cc1ccc(/C=N/NC(=O)CSc2nnc(-c3ccc(Cl)cc3)n2-c2ccccc2)o1	none
COc1ccc(CN2CCN(Cc3ccc4ccccc4c3)CC2)cc1OC	PKA-R2B activ 23 | R2B FP artifact inactive | PKA-R2B confirm inactive
Cc1ccccc1S(=O)(=O)NC(=O)C1(C)CCN1C(=O)CCc1ccc(Cl)cc1Cl (stereo not given)	none (no result: APJ ag, PKA-R2B activ, CCR6 antagonist, PKA-R1A activ, APJ antag)
O=C(OCc1ccc(F)cc1)c1cc(=O)c2ccccc2o1	PKA-R2B activ 21 | R2B FP artifact inactive | PKA-R2B confirm inactive
CCN1C/C(=C/c2cccc([N+](=O)[O-])c2)C(=O)/C(=C/c2cccc([N+](=O)[O-])c2)C1	PKA-R2B activ 19, CCR6 antagonist 62 (no result: APJ ag, APJ antag) | R2B FP artifact inactive | PKA-R2B confirm inactive
C=CCNC(=O)c1onc(CSc2ccccc2)c1C(=O)NCC=C	none
S=C(Nc1ccccc1)Nc1ccc(Cl)cc1Cl	none
CSc1cccc(NC(=O)CCc2ccccc2)c1	none
Cc1cccc(/C(N)=N/OC(=O)Cc2cccc3ccccc23)c1	none
O=C(NC1CCCCC1)c1cc(S(=O)(=O)N2CCN(c3ccccc3)CC2)ccc1Cl	PKA-R2B activ 20 | R2B FP artifact inactive | PKA-R2B confirm inactive
Cc1cccc(CC(C)NC(=O)c2cc(COc3ccc(C)c(C)c3)on2)n1 (stereo not given)	none
NC(=O)CSc1nnc(COc2ccccc2)n1CCc1ccccc1	PKA-R2B activ 22 | R2B FP artifact inactive | PKA-R2B confirm inactive
O=S1(=O)CC(N2CCSCC2)CN1Cc1cn(Cc2ccc(Cl)cc2)nn1 (stereo not given)	none (no result: APJ ag, PKA-R2B activ, CCR6 antagonist, PKA-R1A activ, APJ antag)
Cc1cc(OCC(=O)Nc2c(C(C)C)cccc2C(C)C)no1	none (no result: APJ ag, CCR6 antagonist, APJ antag)
Cc1ccc(C(=O)COC(=O)CCS(=O)(=O)c2ccccc2)cc1[N+](=O)[O-]	none
Cc1ccc(C(=O)NCC(=O)N2CCN(c3ccccc3)CC2)cc1	PKA-R2B activ 21 | R2B FP artifact inactive | PKA-R2B confirm inactive
CC#CC(=O)NCC1(N(C)Cc2ccccc2)Cc2ccccc2C1	PKA-R2B activ 18 | R2B FP artifact inactive | PKA-R2B confirm inactive
Cc1ccccc1S(=O)(=O)N1CCN(c2ccc3c(c2)C2CC3CCN2C(=O)OCc2ccccc2)CC1 (stereo not given)	none (no result: APJ ag, PKA-R2B activ, CCR6 antagonist, PKA-R1A activ, APJ antag)
CSCC(=O)NCC1(N(C)Cc2ccccc2)Cc2ccccc2C1	none
CCCCCCN1CCN(C2CN(Cc3cn(Cc4ccc(C)cc4)nn3)S(=O)(=O)C2)CC1 (stereo not given)	none (no result: APJ ag, PKA-R2B activ, CCR6 antagonist, PKA-R1A activ, APJ antag)
CC(=O)n1cc(Nc2ccccc2C(=O)O)c2ccccc21	none
NC(=O)CC(NC(=O)c1ccc(Br)cc1)c1ccc(N2CCC(Cc3ccccc3)CC2)c([N+](=O)[O-])c1 (stereo not given)	PKA-R2B activ 19 | R2B FP artifact inactive | PKA-R2B confirm inactive
O=C(CSc1nc2nc3c(cc2c(=O)n1-c1ccccc1)CCCC3)Nc1cccc2ccccc12	PKA-R2B activ 19 | R2B FP artifact inactive | PKA-R2B confirm inactive
Cc1ccccc1-n1c(SCC(=O)N/N=C/C=C/c2ccccc2[N+](=O)[O-])nc2ccccc2c1=O	PKA-R2B activ 21 | R2B FP artifact inactive | PKA-R2B confirm inactive
O=C1CC2(CCCC2)CC(=O)N1CCCCN1CCN(c2ncccn2)CC1	PKA-R2B activ 23 | R2B FP artifact inactive | PKA-R2B confirm inactive
COc1ccc(S(=O)(=O)NC(CC(=O)NCCc2ccc(OC)c(OC)c2)C(C)C)cc1 (stereo not given)	none
